For 1 compound, IC50 results are on record in ChEMBL document CHEMBL4251626, “4β-amidotriazole linked podophyllotoxin congeners: DNA topoisomerase-IIα inhibition and potential anticancer agents for prostate cancer” (Eur J Med Chem, 2018).

The structures appear in SMILES notation.

The first assay relates to HT-29. The assay is described as follows: Antiproliferative activity against human HT-29 cells after 48 hrs by MTT assay. It counts as functional, cell-based. To be noted: HT-29, 48 h. The procedure, abridged:
(§1)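 Cells in DMEM/10% FBS pre-incubated 24 h at 37 °C, then compound-treated 48 h (10 mM DMSO stock diluted in medium). MTT (10 µL of 5 mg/mL) added for 4 h; formazan dissolved in DMSO, absorbance read at 570 nm. IC50 = 50% inhibitory concentration, mean of three individual experiments.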
(In general: Formazan colour is commonly taken as a measure of viable cells.)
On to `COc1cc([C@@H]2c3cc4c(cc3C(NC(=O)c3cn(Cc5ccc(C(F)(F)F)cc5)nn3)[C@H]3COC(=O)[C@H]23)OCO4)cc(OC)c1OC` (single isomer, unassigned), for which the half-inhibitory concentration (IC50) (in general, the concentration that gives 50% inhibition) was 66.4 µM.

The test system of the next assay is A549. Put plainly: Antiproliferative activity against human A549 cells after 48 hrs by MTT assay. It counts as functional, cell-based. To be noted: A549, 48 h. In outline: as §1
Consider `COc1cc([C@@H]2c3cc4c(cc3C(NC(=O)c3cn(Cc5ccc(C(F)(F)F)cc5)nn3)[C@H]3COC(=O)[C@H]23)OCO4)cc(OC)c1OC` (single isomer, unassigned), for which half-maximal inhibition (IC50) was put at 27.8 µM.

A further assay deals with DU-145. Put plainly: Antiproliferative activity against human DU145 cells after 48 hrs by MTT assay. The following applies: DU-145, 48 h. Format: functional, cell-based. The procedure, abridged: as §1
`COc1cc([C@@H]2c3cc4c(cc3C(NC(=O)c3cn(Cc5ccc(C(F)(F)F)cc5)nn3)[C@H]3COC(=O)[C@H]23)OCO4)cc(OC)c1OC` (single isomer, unassigned) had a 50% inhibitory concentration (IC50) of 32.9 µM.

A further assay has as its system MCF7. The assay is described as follows: Antiproliferative activity against human MCF7 cells after 48 hrs by MTT assay. Format: functional, cell-based. To be noted: MCF7, 48 h. In outline:
as §1
In the case of `COc1cc([C@@H]2c3cc4c(cc3C(NC(=O)c3cn(Cc5ccc(C(F)(F)F)cc5)nn3)[C@H]3COC(=O)[C@H]23)OCO4)cc(OC)c1OC` (single isomer, unassigned), the concentration for half-maximal inhibition (IC50) was 21.9 µM.

A further assay deals with HepG2. The assay is described as follows: Antiproliferative activity against human HepG2 cells after 48 hrs by MTT assay. It counts as functional, cell-based. The following applies: HepG2, 48 h. In outline: as §1
In turn, `COc1cc([C@@H]2c3cc4c(cc3C(NC(=O)c3cn(Cc5ccc(C(F)(F)F)cc5)nn3)[C@H]3COC(=O)[C@H]23)OCO4)cc(OC)c1OC` (single isomer, unassigned) showed an IC50 of 20.4 µM.

The subject of the next assay is NIH3T3. The assay is described as follows: Antiproliferative activity against mouse NIH/3T3 cells after 48 hrs by MTT assay. It counts as cell-based. The following applies: NIH3T3, 48 h. The procedure, abridged: as §1
The compound `COc1cc([C@@H]2c3cc4c(cc3C(NC(=O)c3cn(Cc5ccc(C(F)(F)F)cc5)nn3)[C@H]3COC(=O)[C@H]23)OCO4)cc(OC)c1OC` (single isomer, unassigned) gave an IC50 of 75.5 µM.

The test system of another assay is HeLa. Put plainly: Antiproliferative activity against human HeLa cells after 48 hrs by MTT assay. Format: functional, cell-based.
Conditions: not given
The procedure, abridged: as §1
In the case of `COc1cc([C@@H]2c3cc4c(cc3C(NC(=O)c3cn(Cc5ccc(C(F)(F)F)cc5)nn3)[C@H]3COC(=O)[C@H]23)OCO4)cc(OC)c1OC` (single isomer, unassigned), the IC50 was 26.6 µM.
